Data as given in ChEMBL document CHEMBL1142964, “Synthesis and biological evaluation of [18F]bicalutamide, 4-[76Br]bromobicalutamide, and 4-[76Br]bromo-thiobicalutamide as non-steroidal androgens for prostate cancer imaging” (J Med Chem, 2007).

Experiments:
Androgen receptor = molecular target: T1, Androgen receptor (Rattus norvegicus, UniProt P15207); experiment: Binding affinity to rat AR
T1 sequence (P15207 whole entry): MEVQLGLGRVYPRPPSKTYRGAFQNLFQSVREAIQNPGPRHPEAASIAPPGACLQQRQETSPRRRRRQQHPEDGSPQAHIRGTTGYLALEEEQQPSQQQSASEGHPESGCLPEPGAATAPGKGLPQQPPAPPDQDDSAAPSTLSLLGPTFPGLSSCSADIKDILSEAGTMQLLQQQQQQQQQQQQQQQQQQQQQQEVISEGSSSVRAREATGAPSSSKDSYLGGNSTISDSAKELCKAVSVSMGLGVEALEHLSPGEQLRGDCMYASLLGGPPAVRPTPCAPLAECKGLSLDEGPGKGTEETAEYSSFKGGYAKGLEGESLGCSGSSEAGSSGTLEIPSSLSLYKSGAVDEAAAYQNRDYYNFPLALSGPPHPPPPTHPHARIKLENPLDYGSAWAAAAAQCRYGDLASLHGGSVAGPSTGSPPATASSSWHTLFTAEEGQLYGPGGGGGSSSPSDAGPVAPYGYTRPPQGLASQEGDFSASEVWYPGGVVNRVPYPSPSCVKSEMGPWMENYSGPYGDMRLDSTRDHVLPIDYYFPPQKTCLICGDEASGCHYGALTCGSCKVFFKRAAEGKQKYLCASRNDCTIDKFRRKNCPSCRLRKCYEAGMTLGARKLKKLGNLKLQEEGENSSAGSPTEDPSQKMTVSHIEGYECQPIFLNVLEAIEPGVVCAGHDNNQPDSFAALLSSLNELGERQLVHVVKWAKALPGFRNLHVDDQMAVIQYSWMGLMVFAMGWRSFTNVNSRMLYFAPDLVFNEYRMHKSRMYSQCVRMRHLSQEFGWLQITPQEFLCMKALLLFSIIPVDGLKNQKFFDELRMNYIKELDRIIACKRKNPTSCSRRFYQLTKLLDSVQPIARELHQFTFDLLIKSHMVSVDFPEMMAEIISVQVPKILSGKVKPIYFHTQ

[1] = Biodistribution in bone of iv dosed Sprague-Dawley rat after 18 hrs; format: ADME, organism-based, Bone element; conditions: read-out: Drug uptake
Procedure, shortened: (§1)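 76Br-tracer in 10% ethanol-saline, given iv by tail vein to mature male Sprague-Dawley rats (250 g) castrated 7 days before. Doses were 4 µCi/animal (1 h) and 7 µCi/animal (18 h). Block group used testes-intact rats, with the AR saturated by endogenous androgen. Five animals per group. Tissues were excised, weighed, saline-washed, blotted and counted. %ID/g was taken against injected-dose standards.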

Prostate gland [2] = experiment: Biodistribution in prostate of iv dosed testis-intact Sprague-Dawley rat after 18 hrs block; format: ADME, organism-based; conditions: in vivo; procedure, shortened: as §1
[3] = Biodistribution in muscle of iv dosed Sprague-Dawley rat after 18 hrs; format: ADME, organism-based, Muscle tissue; conditions: read-out: Drug uptake; procedure, shortened: as §1
[4] = Biodistribution in liver of iv dosed Sprague-Dawley rat after 18 hrs; format: ADME, organism-based; conditions: read-out: Drug uptake; procedure, shortened: as §1
Muscle tissue [5] = experiment: Biodistribution in muscle of iv dosed testis-intact Sprague-Dawley rat after 18 hrs block; format: ADME, organism-based; conditions: in vivo; procedure, shortened: as §1
[6] = Biodistribution in prostate of iv dosed CWR22 tumor bearing mouse after 60 min; format: ADME, organism-based, Prostate gland; conditions: human, read-out: Drug uptake
[7] = Biodistribution in kidney of iv dosed CWR22 tumor bearing mouse with 17alpha-methyltestosterone-induced androgen block after 90 min; format: ADME, organism-based; conditions: human, in vivo, 1.5 h
Procedure, shortened: (§2)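 Mature male mice (25 g) bearing flank CWR22 prostate tumors received DES (0.2 mg in 0.1 mL sesame oil, sc) 24 and 3 h before the tracer. 76Br-tracer, 6 µCi/animal in 10% ethanol-saline, was given iv by tail vein. Mice were killed at 30 or 90 min. Block set was co-injected with 8 µg 17α-methyltestosterone. Five animals per point. Results are %ID/g.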

[8] = Biodistribution in muscle of iv dosed Sprague-Dawley rat after 1 hr; format: ADME, organism-based, Muscle tissue; conditions: read-out: Drug uptake; procedure, shortened: as §1
[9] = Biodistribution in prostate of iv dosed CWR22 tumor bearing mouse with 17alpha-methyltestosterone-induced androgen block after 90 min; format: ADME, organism-based, Prostate gland; conditions: human, read-out: Drug uptake; procedure, shortened: as §2
Kidney [10] = experiment: Biodistribution in kidney of iv dosed testis-intact Sprague-Dawley rat after 18 hrs block; format: ADME, organism-based; conditions: in vivo; procedure, shortened: as §1
[11] = Biodistribution in prostate of iv dosed Sprague-Dawley rat after 18 hrs; format: ADME, organism-based, Prostate gland; conditions: read-out: Drug uptake; procedure, shortened: as §1
Liver = experiment: Biodistribution in liver of iv dosed testis-intact Sprague-Dawley rat after 18 hrs block; format: ADME, organism-based; conditions: in vivo; procedure, shortened: as §1
Bone [12] = experiment: Biodistribution in bone of iv dosed testis-intact Sprague-Dawley rat after 18 hrs block; format: ADME, organism-based, Bone element; conditions: in vivo; procedure, shortened: as §1
[13] = Biodistribution in muscle of iv dosed CWR22 tumor bearing mouse after 30 min; format: ADME, organism-based, Muscle tissue; conditions: human, read-out: Drug uptake; procedure, shortened: as §2
[14] = Ratio of drug uptake in prostate to muscle in iv dosed Sprague-Dawley rat after 1 hr; format: ADME, organism-based, Prostate gland; conditions: in vivo
Procedure, shortened: (§3)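 Castrated male Sprague-Dawley rats were dosed iv (tail vein) with 4 µCi 76Br-tracer in 10% ethanol-saline and killed at 1 h, five per group. Tissues were weighed and counted and %ID/g calculated against dose standards. Ratios are prostate %ID/g over blood or muscle %ID/g.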

[15] = Biodistribution in prostate of iv dosed CWR22 tumor bearing mouse after 30 min; format: ADME, organism-based, Prostate gland; conditions: human, read-out: Drug uptake; procedure, shortened: as §2
[16] = Biodistribution in liver of iv dosed CWR22 tumor bearing mouse after 30 min; format: ADME, organism-based; conditions: human, read-out: Drug uptake; procedure, shortened: as §2
[17] = Biodistribution in tumor of iv dosed CWR22 tumor bearing mouse with 17alpha-methyltestosterone-induced androgen block after 90 min; format: ADME, organism-based; conditions: human, in vivo, 1.5 h; procedure, shortened: as §2
[18] = Biodistribution in kidney of iv dosed CWR22 tumor bearing mouse after 60 min; format: ADME, organism-based; conditions: human, read-out: Drug uptake
[19] = Biodistribution in blood of iv dosed Sprague-Dawley rat after 18 hrs; format: ADME, organism-based; conditions: read-out: Drug uptake; procedure, shortened: as §1
[20] = Biodistribution in kidney of iv dosed Sprague-Dawley rat after 1 hr; format: ADME, organism-based; conditions: read-out: Drug uptake; procedure, shortened: as §1
[21] = Biodistribution in muscle of iv dosed CWR22 tumor bearing mouse with 17alpha-methyltestosterone-induced androgen block after 90 min; format: ADME, organism-based; conditions: human, read-out: Drug uptake; procedure, shortened: as §2
Bone [22] = experiment: Biodistribution in bone of iv dosed testis-intact Sprague-Dawley rat after 1 hr block; format: ADME, organism-based, Bone element; conditions: in vivo; procedure, shortened: as §1
[23] = Biodistribution in tumor of iv dosed CWR22 tumor bearing mouse after 60 min; format: ADME, organism-based; conditions: human, read-out: Drug uptake
[24] = Biodistribution in liver of iv dosed CWR22 tumor bearing mouse with 17alpha-methyltestosterone-induced androgen block after 90 min; format: ADME, organism-based; conditions: human, in vivo, 1.5 h; procedure, shortened: as §2
[25] = Biodistribution in blood of iv dosed CWR22 tumor bearing mouse after 60 min; format: ADME, organism-based; conditions: human, in vivo, 1 h
[26] = Ratio of drug uptake in prostate to blood in iv dosed Sprague-Dawley rat after 1 hr; format: ADME, organism-based, Prostate gland; procedure, shortened: as §3
Kidney [27] = experiment: Biodistribution in kidney of iv dosed testis-intact Sprague-Dawley rat after 1 hr block; format: ADME, organism-based; conditions: in vivo; procedure, shortened: as §1
[28] = Biodistribution in bone of iv dosed Sprague-Dawley rat after 1 hr; format: ADME, organism-based, Bone element; conditions: read-out: Drug uptake; procedure, shortened: as §1
[29] = Biodistribution in prostate of iv dosed Sprague-Dawley rat after 1 hr; format: ADME, organism-based, Prostate gland; conditions: read-out: Drug uptake; procedure, shortened: as §1
[30] = Biodistribution in blood of iv dosed Sprague-Dawley rat after 1 hr; format: ADME, organism-based; conditions: read-out: Drug uptake; procedure, shortened: as §1
[31] = Biodistribution in liver of iv dosed testis-intact Sprague-Dawley rat after 1 hr block; format: ADME, organism-based; conditions: male, read-out: Drug uptake; procedure, shortened: as §1
Blood [32] = experiment: Biodistribution in blood of iv dosed testis-intact Sprague-Dawley rat after 1 hr block; format: ADME, organism-based; conditions: in vivo; procedure, shortened: as §1
[33] = Biodistribution in muscle of iv dosed CWR22 tumor bearing mouse after 60 min; format: ADME, organism-based, Muscle tissue; conditions: human, read-out: Drug uptake
[34] = Biodistribution in kidney of iv dosed Sprague-Dawley rat after 18 hrs; format: ADME, organism-based; conditions: read-out: Drug uptake; procedure, shortened: as §1
[35] = Biodistribution in blood of iv dosed CWR22 tumor bearing mouse with 17alpha-methyltestosterone-induced androgen block after 90 min; format: ADME, organism-based; conditions: human, read-out: Drug uptake; procedure, shortened: as §2
[36] = Biodistribution in liver of iv dosed CWR22 tumor bearing mouse after 60 min; format: ADME, organism-based; conditions: human, read-out: Drug uptake
Blood [37] = experiment: Biodistribution in blood of iv dosed testis-intact Sprague-Dawley rat after 18 hrs block; format: ADME, organism-based; conditions: in vivo; procedure, shortened: as §1
[38] = Biodistribution in tumor of iv dosed CWR22 tumor bearing mouse after 30 min; format: ADME, organism-based; conditions: human, read-out: Drug uptake; procedure, shortened: as §2
[39] = Biodistribution in blood of iv dosed CWR22 tumor bearing mouse after 30 min; format: ADME, organism-based; conditions: human, read-out: Drug uptake; procedure, shortened: as §2
Muscle tissue [40] = experiment: Biodistribution in muscle of iv dosed testis-intact Sprague-Dawley rat after 1 hr block; format: ADME, organism-based; conditions: in vivo; procedure, shortened: as §1
[41] = Biodistribution in liver of iv dosed Sprague-Dawley rat after 1 hr; format: ADME, organism-based; conditions: read-out: Drug uptake; procedure, shortened: as §1
Prostate gland [42] = experiment: Biodistribution in prostate of iv dosed testis-intact Sprague-Dawley rat after 1 hr block; format: ADME, organism-based; conditions: in vivo; procedure, shortened: as §1
[43] = Biodistribution in kidney of iv dosed CWR22 tumor bearing mouse after 30 min; format: ADME, organism-based; conditions: human, read-out: Drug uptake; procedure, shortened: as §2

Compound: CC(O)(CS(=O)(=O)c1ccc(Br)cc1)C(=O)Nc1ccc(C#N)c(C(F)(F)F)c1 (stereo not given)
- Kd (Androgen receptor): 110 nM

Compound: CC(O)(CS(=O)(=O)c1ccc([76Br])cc1)C(=O)Nc1ccc(C#N)c(C(F)(F)F)c1 (stereo not given)
- tissue uptake at 18 h [1]: 0.13 %ID/g
- Drug uptake (Prostate gland [2]): 0.22 % ID/g
- tissue uptake at 18 h [3]: 0.15 %ID/g
- tissue uptake at 18 h [4]: 0.56 %ID/g
- Drug uptake (Muscle tissue [5]): 0.11 % ID/g
- tissue uptake at 1 h [6]: 2.8 %ID/g
- Drug uptake [7]: 7.6 % ID/g
- tissue uptake at 1 h [8]: 0.34 %ID/g
- tissue uptake at 1.5 h [9]: 3.4 %ID/g
- Drug uptake (Kidney [10]): 0.26 % ID/g
- tissue uptake at 18 h [11]: 0.27 %ID/g
- Drug uptake (Liver): 0.36 % ID/g
- Drug uptake (Bone [12]): 0.12 % ID/g
- tissue uptake at 0.5 h [13]: 2.5 %ID/g
- Ratio [14]: 2.9
- tissue uptake at 0.5 h [15]: 2.2 %ID/g
- tissue uptake at 0.5 h [16]: 15 %ID/g
- Drug uptake [17]: 4.5 % ID/g
- tissue uptake at 1 h [18]: 7.8 %ID/g
- tissue uptake at 18 h [19]: 0.34 %ID/g
- tissue uptake at 1 h [20]: 1 %ID/g
- tissue uptake at 1.5 h [21]: 2.8 %ID/g
- Drug uptake (Bone [22]): 0.31 % ID/g
- tissue uptake at 1 h [23]: 3.8 %ID/g
- Drug uptake [24]: 14 % ID/g
- Drug uptake [25]: 3.5 % ID/g
- Kp at 1 h [26]: 1.8
- Drug uptake (Kidney [27]): 1 % ID/g
- tissue uptake at 1 h [28]: 0.28 %ID/g
- tissue uptake at 1 h [29]: 1 %ID/g
- tissue uptake at 1 h [30]: 0.56 %ID/g
- tissue uptake at 1 h [31]: 2.5 %ID/g
- Drug uptake (Blood [32]): 0.62 % ID/g
- tissue uptake at 1 h [33]: 2.9 %ID/g
- tissue uptake at 18 h [34]: 0.36 %ID/g
- tissue uptake at 1.5 h [35]: 3 %ID/g
- tissue uptake at 1 h [36]: 18 %ID/g
- Drug uptake (Blood [37]): 0.29 % ID/g
- tissue uptake at 0.5 h [38]: 2.5 %ID/g
- tissue uptake at 0.5 h [39]: 2.7 %ID/g
- Drug uptake (Muscle tissue [40]): 0.38 % ID/g
- tissue uptake at 1 h [41]: 2.1 %ID/g
- Drug uptake (Prostate gland [42]): 0.68 % ID/g
- tissue uptake at 0.5 h [43]: 7.2 %ID/g
